# Data: ChEMBL document CHEMBL3526065, “Metabolism of [6]-shogaol in mice and in cancer cells” (Drug Metab Dispos, 2012)
# How the values were obtained:
# [1] = Cytotoxicity against human HCT116 cells assessed as growth inhibition after 24 hrs by MTT assay; assay type: functional, cell-based; details: HCT-116, 24 h
# Summary of the method: (§1)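 Cells seeded at 3000/well, attached 24 h at 37°C, then exposed to test agents (0–80 μM, 0.1% DMSO final) for 24 h in McCoy's 5A with 10% FBS. Medium replaced with 2.41 mM MTT for 3 h at 37°C; formazan dissolved in DMSO, absorbance 550 nm. Viability as percentage of DMSO control; mean ± S.D., n = 6.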
# [2] = system: HCT-116; assay: Induction of apoptosis in human HCT116 cells assessed as apoptotic cells at 80 uM after 24 hrs by TUNEL assay; assay type: functional
# Summary of the method: (§2)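 HCT-116 or H-1299 cells seeded at 1.0 × 10⁵/well, after 24 h exposed for 24 h to compound (10–80 μM) or DMSO control. Cells were proteinase K-pretreated, formaldehyde-fixed, and slide-mounted for peroxidase TUNEL staining. Ten fields per slide counted at 400×; brown-nucleus cells given as percentage of total cells; mean ± S.E., n = 10.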
# [3] = Drug level in mouse CL-13 cells treated with 10 uM [6]-shogaol after 24 hrs by HPLC-ECD analysis; assay type: ADME, cell-based; details: cl-13, 24 h
# Summary of the method: (§3)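 Cells (1.0 × 10⁶) attached 24 h in six-well plates, then exposed to 10 μM final in McCoy's 5A with 10% FBS. Extracted with equal volume acetonitrile, diluted 5-fold, analysed by HPLC with electrochemical detection.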
# [4] = Drug level in C57BL/6J mouse feces treated with [6]-shogaol at 200 mg/kg, po by HPLC-ECD analysis relative to control; assay type: ADME, organism-based; set-up: dose 200 mg/kg, route oral; details: in vivo
# Summary of the method: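 Female C57BL/6J mice gavaged once with 200 mg/kg in corn oil, or corn oil alone (n = 5 each). 24-h feces collected in metabolic cages. Feces extracted by sonication 90 min in MeOH/H2O (50/50) + 0.1% acetic acid, centrifuged, diluted fivefold. Analysed by HPLC with electrochemical array detection (Gemini C18, phosphate/acetonitrile/THF gradient), compared against vehicle controls.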
# [5] = Drug level in human H1299 cells treated with 10 uM [6]-shogaol after 24 hrs by HPLC-ECD analysis; assay type: ADME, cell-based; details: nci-h1299, 24 h; summary of the method: as §3
# [6] = Cytotoxicity against human H1299 cells assessed as growth inhibition after 24 hrs by MTT assay; assay type: functional, cell-based; details: NCI-H1299, 24 h; summary of the method: as §1
# [7] = system: NCI-H1299; assay: Induction of apoptosis in human H1299 cells assessed as apoptotic cells at 40 uM after 24 hrs by TUNEL assay; assay type: functional; summary of the method: as §2
# [8] = system: HT-29; assay: Drug level in human HT-29 cells treated with 10 uM [6]-shogaol by HPLC-ECD analysis; assay type: ADME, cell-based; summary of the method: as §3
# [9] = system: NCI-H1299; assay: Induction of apoptosis in human H1299 cells assessed as apoptotic cells at 80 uM after 24 hrs by TUNEL assay; assay type: functional; summary of the method: as §2
# [10] = Drug level in human HCT116 cells treated with 10 uM [6]-shogaol after 24 hrs by HPLC-ECD analysis; assay type: ADME, cell-based; details: hct-116, 24 h; summary of the method: as §3
# [11] = Drug level in mouse CL-13 cells treated with 10 uM [6]-shogaol by HPLC-ECD analysis; assay type: ADME, cell-based; summary of the method: as §3
# [12] = system: HCT-116; assay: Induction of apoptosis in human HCT116 cells assessed as apoptotic cells at 40 uM after 24 hrs by TUNEL assay; assay type: functional; summary of the method: as §2
# [13] = Antioxidant activity assessed as DPPH radical scavenging activity; assay type: physicochemical
smiles,measurement,setting,value
CCCCCCCC(O)CCc1ccc(O)c(OC)c1 (centres undefined),IC50,[1],82.2 µM
same,Activity,[2],16.9%
same,Drug metabolism,[3],metabolite_detected
same,Drug excretion,[4],metabolite_detected
same,Drug metabolism,[5],metabolite_detected
same,IC50,[6],77.7 µM
same,Activity,[7],7.4%
same,Drug metabolism,[8],metabolite_detected
same,Activity,[9],15.4%
same,Drug metabolism,[10],metabolite_detected
same,Drug metabolism,[11],metabolite_detected
same,Activity,[12],9.6%
CCCCCCC[C@H](O)CC(=O)CCc1ccc(O)c(OC)c1,IC50,[13],20 µM
CCCCCCCC(=O)CCc1ccc(O)c(OC)c1,IC50,[1],84 µM
same,Activity,[2],21.1%
same,Drug excretion,[4],metabolite_detected
same,Drug metabolism,[5],metabolite_detected
same,IC50,[6],66.5 µM
same,Activity,[7],8.3%
same,Drug metabolism,[8],metabolite_detected
same,Activity,[9],19.4%
same,Drug metabolism,[10],metabolite_detected
same,Activity,[12],12.9%
CCCCCC(CC(=O)CCc1ccc(O)c(OC)c1)SCC(NC(C)=O)C(=O)O (centres undefined),Drug excretion,[4],metabolite_detected
CCCCC/C=C/C(O)CCc1ccc(O)c(OC)c1 (centres undefined),Drug excretion,[4],metabolite_detected
same,Drug metabolism,[10],metabolite_detected
CCCCCC(CC(=O)CCc1ccc(O)c(OC)c1)OC (centres undefined),Drug excretion,[4],metabolite_detected
CCCCCC(CC(O)CCc1ccc(O)c(OC)c1)SCC(N)C(=O)NCC(=O)O (centres undefined),Drug excretion,[4],metabolite_detected
CCCCCC(CC(O)CCc1ccc(O)c(OC)c1)SCC(NC(C)=O)C(=O)O (centres undefined),Drug excretion,[4],metabolite_detected
